For eight molecules, inhibition and IC50 results are on record in ChEMBL document CHEMBL1157613, “Salicylic acid based small molecule inhibitor for the oncogenic Src homology-2 domain containing protein tyrosine phosphatase-2 (SHP2)” (J Med Chem, 2010).

Activity calls are given as the source filed them. The rule behind the calls is not given here.

Broadly, the IC50 is the concentration needed to halve the response being measured.

For one assay, the target named is T1, Tyrosine-protein phosphatase non-receptor type 11 (Homo sapiens) (UniProt Q06124).
T1 sequence (whole entry): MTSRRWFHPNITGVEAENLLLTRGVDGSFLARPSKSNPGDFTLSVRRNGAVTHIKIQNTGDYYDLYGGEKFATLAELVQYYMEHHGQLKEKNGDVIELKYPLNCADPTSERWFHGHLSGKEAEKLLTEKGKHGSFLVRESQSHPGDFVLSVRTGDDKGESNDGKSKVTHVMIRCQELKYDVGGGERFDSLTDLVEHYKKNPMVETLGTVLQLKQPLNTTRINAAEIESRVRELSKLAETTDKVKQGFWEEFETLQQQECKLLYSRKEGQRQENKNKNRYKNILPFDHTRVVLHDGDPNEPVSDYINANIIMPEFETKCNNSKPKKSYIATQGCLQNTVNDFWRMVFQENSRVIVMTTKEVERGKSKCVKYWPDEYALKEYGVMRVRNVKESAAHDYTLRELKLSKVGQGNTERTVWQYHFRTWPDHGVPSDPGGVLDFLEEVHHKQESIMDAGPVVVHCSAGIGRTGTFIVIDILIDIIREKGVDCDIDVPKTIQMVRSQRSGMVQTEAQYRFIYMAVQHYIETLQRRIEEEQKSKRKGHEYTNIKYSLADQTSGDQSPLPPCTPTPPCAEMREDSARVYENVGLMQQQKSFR
Put plainly: Inhibition of SHP2-dependent ERK1/2 activation in EGF-stimulated HEK293 cells assessed as phosphorylated ERK1/2 level at 20 uM treated for 3 hrs before EGF challenge measured after 60 mins of EGF stimulation by immunoblot analysis. The format is cell-based. The essentials: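 HEK293 cells in DMEM with 10% FCS, 4 × 10^5 per well, grown 24 h. They were serum-deprived 16 h, given vehicle or compound at 0-20 μM for 3 h, then stimulated with EGF 2 ng/mL for 60 min. Lysates (30 μg) were run on 10% SDS-PAGE and immunoblotted for phospho-ERK1/2, normalised to total ERK1/2.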
In general terms: A western blot detects proteins with antibodies after separation by electrophoresis.
On to `Cn1c(-c2ccccc2)c(-c2cn(CCC(=O)Nc3ccccc3)nn2)c2cc(C(=O)O)c(O)cc21`, for which the inhibition result is “inactive”.

The target of the next assay is T2, Tyrosine-protein phosphatase non-receptor type 11 (Homo sapiens, UniProt Q06124).
T2 sequence (Q06124 whole entry): T1 sequence (whole entry)
As to the kind of experiment: Inhibition of SHP2 […] expressed in Escherichia coli BL21 (DE3) assessed as inhibition of p-nitrophenyl phosphate hydrolysis at pH 7 by spectrophotometry.
`Cn1c(-c2ccccc2)c(-c2cn(CC(=O)Nc3ccc(-c4ccccc4)cc3)nn2)c2cc(C(=O)O)c(O)cc21`: the concentration for half-maximal inhibition (IC50) is 9.3 µM.
For `Cn1c(-c2ccccc2)c(-c2cn(CCCC(=O)Nc3ccc(-c4ccccc4)cc3)nn2)c2cc(C(=O)O)c(O)cc21`, the IC50 came to 12 µM.
`Cn1c(-c2ccccc2)c(-c2cn(CC(=O)Nc3ccc(N4CCOCC4)cc3)nn2)c2cc(C(=O)O)c(O)cc21`: the IC50 was determined as 7.8 µM.
Regarding `Cn1c(-c2ccccc2)c(-c2cn(CC(=O)Nc3nc4ccccc4s3)nn2)c2cc(C(=O)O)c(O)cc21`, the IC50 came out at 9.1 µM.
Still for that read-out and setting: the figure for `Cn1c(-c2ccccc2)c(-c2cn(CC(=O)NC3c4ccccc4-c4ccccc43)nn2)c2cc(C(=O)O)c(O)cc21` is 10.4 µM; for `C#Cc1c(-c2ccccc2)n(C)c2cc(O)c(C(=O)O)cc12` it is 212 µM.
In the case of `Cn1c(-c2ccccc2)c(-c2cn(CCCCC(=O)N3c4ccccc4Sc4ccccc43)nn2)c2cc(C(=O)O)c(O)cc21`, the IC50 is 8 µM.
Consider `Cn1c(-c2ccccc2)c(-c2cn(CCC(=O)Nc3ccccc3)nn2)c2cc(C(=O)O)c(O)cc21`, for which the IC50 is 86 µM.
